Reference: ChEMBL document CHEMBL1157506, “Synthesis and pharmacological characterization of chiral pyrrolidinylfuran derivatives: the discovery of new functionally selective muscarinic agonists” (J Med Chem, 2008)

How the values were obtained:
[1] = Antagonist activity at muscarinic M1/M4 receptor in guinea pig lung assessed as effect on tissue contraction; type: functional, Cavia porcellus
[2] = Antagonist activity at muscarinic M3 receptor in guinea pig ileum assessed as effect on tissue tension changes; type: functional, Cavia porcellus
Summary of the method: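 Guinea pig ileum with isotonic recording of tension changes and 30 min equilibration. Dose-response curves to arecaidine propargyl ester taken at 30 min intervals; the first is discarded and the second serves as control. Responses are expressed as % of the maximal control-curve response, with parallel tissues given only the reference agonist to check sensitivity.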

[3] = target: T1, Muscarinic acetylcholine receptor M1 (Homo sapiens, UniProt P11229); experiment: Displacement of [3H]NMS from human muscarinic M1 receptor expressed in CHO cells by liquid scintillation counter; type: cell-based
T1 sequence (P11229 whole entry): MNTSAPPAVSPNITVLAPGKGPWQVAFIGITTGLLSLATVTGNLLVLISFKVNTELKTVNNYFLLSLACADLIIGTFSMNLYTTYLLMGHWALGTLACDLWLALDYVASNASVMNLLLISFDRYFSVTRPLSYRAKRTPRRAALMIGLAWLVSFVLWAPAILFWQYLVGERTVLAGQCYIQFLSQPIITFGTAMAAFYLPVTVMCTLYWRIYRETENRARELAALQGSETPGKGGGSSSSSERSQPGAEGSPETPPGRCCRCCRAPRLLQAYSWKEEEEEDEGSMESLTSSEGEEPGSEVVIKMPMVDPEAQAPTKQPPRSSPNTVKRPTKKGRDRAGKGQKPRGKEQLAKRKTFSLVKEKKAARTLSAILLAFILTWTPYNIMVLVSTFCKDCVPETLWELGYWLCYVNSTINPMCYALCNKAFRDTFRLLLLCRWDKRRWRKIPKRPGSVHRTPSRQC

[4] = target: T2, Muscarinic acetylcholine receptor M2 (Homo sapiens, UniProt P08172); experiment: Displacement of [3H]NMS from human muscarinic M2 receptor expressed in CHO cells by liquid scintillation counter; type: cell-based
T2 sequence (P08172 whole entry): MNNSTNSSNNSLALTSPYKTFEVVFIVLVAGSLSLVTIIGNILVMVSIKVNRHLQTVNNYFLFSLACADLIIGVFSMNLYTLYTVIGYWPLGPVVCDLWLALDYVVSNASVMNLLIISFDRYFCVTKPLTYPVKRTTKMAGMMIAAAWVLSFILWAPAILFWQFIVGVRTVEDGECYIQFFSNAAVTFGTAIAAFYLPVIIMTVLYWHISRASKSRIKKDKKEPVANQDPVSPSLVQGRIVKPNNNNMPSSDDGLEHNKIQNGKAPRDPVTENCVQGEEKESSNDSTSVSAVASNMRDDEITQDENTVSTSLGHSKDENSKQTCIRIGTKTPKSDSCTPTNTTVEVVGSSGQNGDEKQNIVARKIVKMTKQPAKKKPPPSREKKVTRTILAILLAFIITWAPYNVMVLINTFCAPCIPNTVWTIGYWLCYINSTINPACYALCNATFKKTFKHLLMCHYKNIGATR
Summary of the method: (§1)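 Membrane protein was 70 µg/mL for hm2, 50 µg/mL for hm4 and 25 µg/mL for hm5. Incubation was 120 min at room temperature in 25 mM sodium phosphate with 5 mM MgCl2, pH 7.4. GF/C filtration and scintillation counting followed; duplicates.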

[5] = target: Muscarinic acetylcholine receptor M3 (Homo sapiens, UniProt P20309); experiment: Displacement of [3H]NMS from human muscarinic M3 receptor expressed in CHO cells by liquid scintillation counter; type: cell-based
Muscarinic acetylcholine receptor M3, sequence (P20309 whole entry): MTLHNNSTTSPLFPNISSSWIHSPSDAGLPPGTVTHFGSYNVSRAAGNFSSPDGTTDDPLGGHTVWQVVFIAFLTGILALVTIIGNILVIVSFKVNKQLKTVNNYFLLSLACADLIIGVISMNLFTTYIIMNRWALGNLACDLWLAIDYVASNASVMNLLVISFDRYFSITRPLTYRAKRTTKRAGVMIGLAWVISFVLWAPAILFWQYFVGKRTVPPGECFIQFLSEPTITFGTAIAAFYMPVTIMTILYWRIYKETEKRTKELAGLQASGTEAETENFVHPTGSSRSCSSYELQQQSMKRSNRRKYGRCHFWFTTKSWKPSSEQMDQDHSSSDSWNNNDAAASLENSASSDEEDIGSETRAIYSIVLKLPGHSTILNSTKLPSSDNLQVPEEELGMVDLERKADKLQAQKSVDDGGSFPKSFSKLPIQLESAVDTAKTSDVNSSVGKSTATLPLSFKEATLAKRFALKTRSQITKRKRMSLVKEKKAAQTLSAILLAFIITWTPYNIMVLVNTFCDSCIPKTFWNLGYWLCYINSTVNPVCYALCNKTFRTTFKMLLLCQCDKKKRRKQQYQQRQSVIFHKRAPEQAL

[6] = target: T3, Muscarinic acetylcholine receptor M4 (Homo sapiens, UniProt P08173); experiment: Displacement of [3H]NMS from human muscarinic M4 receptor expressed in CHO cells by liquid scintillation counter; type: cell-based; summary of the method: as §1
T3 sequence (P08173 whole entry): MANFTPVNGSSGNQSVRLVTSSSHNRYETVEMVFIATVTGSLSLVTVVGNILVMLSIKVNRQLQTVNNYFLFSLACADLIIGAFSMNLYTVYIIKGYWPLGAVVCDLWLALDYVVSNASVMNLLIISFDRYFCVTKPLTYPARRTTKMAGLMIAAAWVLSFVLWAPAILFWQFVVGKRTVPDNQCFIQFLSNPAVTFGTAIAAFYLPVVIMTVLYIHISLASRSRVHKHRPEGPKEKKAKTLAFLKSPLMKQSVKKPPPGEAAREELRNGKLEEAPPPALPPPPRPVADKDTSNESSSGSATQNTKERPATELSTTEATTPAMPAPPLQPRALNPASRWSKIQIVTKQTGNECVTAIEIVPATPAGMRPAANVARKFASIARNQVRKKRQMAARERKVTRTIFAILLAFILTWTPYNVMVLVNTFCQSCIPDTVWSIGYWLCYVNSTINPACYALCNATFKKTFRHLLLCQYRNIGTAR

[7] = target: T4, Muscarinic acetylcholine receptor M5 (Homo sapiens, UniProt P08912); experiment: Displacement of [3H]NMS from human muscarinic M5 receptor expressed in CHO cells by liquid scintillation counter; type: cell-based; summary of the method: as §1
T4 sequence (P08912 whole entry): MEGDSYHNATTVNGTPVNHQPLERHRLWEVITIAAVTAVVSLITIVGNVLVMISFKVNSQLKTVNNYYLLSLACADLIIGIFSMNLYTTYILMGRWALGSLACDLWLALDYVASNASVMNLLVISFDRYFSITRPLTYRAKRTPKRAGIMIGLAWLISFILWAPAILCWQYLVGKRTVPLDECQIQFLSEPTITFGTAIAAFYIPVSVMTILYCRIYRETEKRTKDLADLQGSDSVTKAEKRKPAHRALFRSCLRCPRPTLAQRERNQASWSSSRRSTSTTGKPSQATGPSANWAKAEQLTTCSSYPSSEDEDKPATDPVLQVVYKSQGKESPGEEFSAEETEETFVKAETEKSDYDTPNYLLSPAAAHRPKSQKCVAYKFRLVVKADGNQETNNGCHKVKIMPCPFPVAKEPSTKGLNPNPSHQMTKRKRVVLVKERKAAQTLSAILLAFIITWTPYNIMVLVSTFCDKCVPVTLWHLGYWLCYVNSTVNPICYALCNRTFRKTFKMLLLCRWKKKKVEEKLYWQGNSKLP

[8] = Antagonist activity at muscarinic M1/M4 receptor in New Zealanda white rabbit vas deferens assessed as effect on isometric tissue contraction; type: functional, Oryctolagus cuniculus
Summary of the method: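 Rabbit vas deferens bathed at 30 °C with 10^-6 M yohimbine and 10^-8 M tripitramine to block α2-adrenoceptors and M2 receptors. Electrically stimulated with square-wave pulses (0.1 ms, 2 Hz, 10-15 V) and equilibrated 1 h. Isometric contractions recorded during a cumulative dose-response curve to McN-A-343. Responses are expressed as % of maximal control-curve response, with parallel reference-agonist-only tissues run.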

Cavia porcellus [9] = species: Cavia porcellus; experiment: Intrinsic activity at muscarinic M2 receptor in guinea pig atrium assessed as effect on inotropic activity relative to control; type: tissue-based; details: Cardiac atrium
Summary of the method: (§2)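 Left atria in PSS at 30 °C, paced via platinum electrodes (1 ms, 1 Hz, 5-10 V). Inotropic force recorded isometrically after 2 h equilibration. A cumulative APE reference curve was obtained, then cumulative agonist curves. Responses are expressed as % of the control maximal response.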

[10] = Agonist activity at muscarinic M2 receptor in guinea pig atrium assessed as effect on inotropic activity; type: functional, Cavia porcellus, Cardiac atrium; summary of the method: as §2
Cavia porcellus [11] = species: Cavia porcellus; experiment: Intrinsic activity at muscarinic M1/M4 receptor in guinea pig lung assessed as effect on tissue contraction relative to control
[12] = Agonist activity at muscarinic M1/M4 receptor in guinea pig lung assessed as effect on tissue contraction; type: functional, Cavia porcellus
Oryctolagus cuniculus = species: Oryctolagus cuniculus; experiment: Intrinsic activity at muscarinic M1/M4 receptor in New Zealanda white rabbit vas deferens assessed as effect on isometric tissue contraction relative to control; type: tissue-based
Summary of the method: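 Vas deferens in solution with 10^-6 M yohimbine and 10^-8 M tripitramine at 30 °C, field-stimulated (0.1 ms, 2 Hz, 10-15 V). Contractions recorded isometrically after 1 h equilibration. A cumulative McN-A-343 reference curve was built, then cumulative curves to the test agonist. Responses are expressed as % of the control curve's maximum. Parallel reference-only tissues served as sensitivity checks.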

Cavia porcellus [13] = species: Cavia porcellus; experiment: Intrinsic activity at muscarinic M3 receptor in guinea pig ileum assessed as effect on tissue tension changes relative to control; type: tissue-based
Summary of the method: (§3)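 Ileum tension changes recorded isotonically after 30 min equilibration. APE curves were run at 30 min intervals; the first was discarded and the second was taken as control. Cumulative agonist curves followed, with responses expressed as % of the control maximum. Parallel reference-only tissues served as sensitivity checks.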

[14] = Agonist activity at muscarinic M3 receptor in guinea pig ileum assessed as effect on tissue tension changes; type: functional, Cavia porcellus; summary of the method: as §3

| Structure (SMILES) | pKb [1] | pKb [2] | Ki [3] | Ki [4] | Ki [5] | Ki [6] | Ki [7] | pKb [8] | Intrinsic activity (Cavia porcellus [9]) | pD2 [10] | Intrinsic activity (Cavia porcellus [11]) | pD2 [12] | Intrinsic activity (Oryctolagus cuniculus) | Intrinsic activity (Cavia porcellus [13]) | pD2 [14] |
| --- | --- | --- | --- | --- | --- | --- | --- | --- | --- | --- | --- | --- | --- | --- | --- |
| Cc1ccc([C@@H]2CCC[N+]2(C)C)o1.[I-] | 5.96 | 7.82 | 5.62 µM | 1.66 µM | 2.69 µM | 5.13 µM | 3.63 µM | 5.9 | 0.42 | 7.49 |  |  |  |  |  |
| Cc1ccc(C2CCCN2C)o1 (racemic) | <5 | <5 | 26.9 µM | 14.5 µM | 22.9 µM | 24.5 µM | 21.9 µM |  | 0.37 | 6.31 |  |  |  |  |  |
| Cc1ccc([C@@H]2CCCN2C)o1 | <5 | <5 | 36.3 µM | 15.8 µM | 33.1 µM | 47.9 µM | 39.8 µM | <5 | 0.47 | 6.6 |  |  |  |  |  |
| CN1CCC[C@H]1c1ccco1 |  |  | 43.7 µM | 30.9 µM | 52.5 µM | 56.2 µM | 63.1 µM |  | 0.65 | 6.82 | 0.33 | 6.72 | 0.3 | 0.37 | 5.83 |
